Measurements pooled from the literature.
≈ marks a conversion by molar mass, not a printed value.
Read-out: microbial growth

For CN[C@H](CC(C)C)C(=O)N[C@H]1C(=O)N[C@@H](CC(N)=O)C(=O)N[C@H]2C(=O)N[C@H]3C(=O)N[C@H](C(=O)N[C@H](C(=O)O)c4cc(O)cc(O)c4-c4cc3ccc4O)[C@H](O)c3ccc(c(Cl)c3)Oc3cc2cc(c3O[C@@H]2O[C@H](CO)[C@@H](O)[C@H](O)[C@H]2O[C@H]2C[C@](C)(N)[C@H](O)[C@H](C)O2)Oc2ccc(cc2Cl)[C@H]1O, the MIC was 250 µg/mL (≈ 173 µM) (Enterococcus faecium; ATCCBAA2317 VRE; drug-resistant strain).
OC(Cn1cncn1)(Cn1cncn1)c1ccc(F)cc1F gave an MIC of greater than 128 µg/mL (Candida albicans; 28A).
For CCCCCC/C=C\CCCCCCCCCc1cc(O)cc(O)c1, the MIC was 64 µg/mL (≈ 185 µM) (Enterococcus faecium; broth dilution; drug-resistant strain).
With O=c1c2ccccc2nc(/C=C/c2ccc([N+](=O)[O-])cc2)n1-c1ccc(O)cc1 the MIC was 64 µg/mL (≈ 166 µM) (Enterococcus faecium; broth dilution; NCTC7171).
COC(=O)c1cc(-c2cccc(NC(=O)Nc3ccc(Cl)c(Cl)c3)c2)on1 gave an MIC of greater than 64 µg/mL (Mycobacteroides chelonae; broth dilution; ATCC35752; 48 h).
The MIC of O=c1c2ccccc2nc(Cc2ccccc2)n1-c1cccc(O)c1 is reported as 128 µg/mL (≈ 390 µM) (Enterococcus faecium; broth dilution; NCTC7171).
With COC(=O)c1cc(-c2cccc(NC(=O)Nc3ccccc3C)c2)on1 the MIC was greater than 64 µg/mL (Mycobacteroides chelonae; broth dilution; ATCC35752; 48 h).
With O=c1c2cc(Br)ccc2nc(/C=C/c2ccc([N+](=O)[O-])cc2)n1-c1cccc(O)c1 the MIC was greater than 128 µg/mL (Enterococcus faecium; broth dilution; NCTC7171).
CCOC(=O)CON gave an MIC of 32 µg/mL (≈ 269 µM) (Candida albicans; 28A).
With COC(=O)c1cc(-c2cccc(NC(=O)Nc3ccccc3)c2)on1 the MIC was greater than 64 µg/mL (Mycobacteroides chelonae; broth dilution; ATCC35752; 48 h).
With CCCCCCCCCC(=O)N[C@@H](Cc1c[nH]c2ccccc12)C(=O)N[C@H](CC(N)=O)C(=O)N[C@@H](CC(=O)O)C(=O)N[C@@H]1C(=O)NCC(=O)N[C@@H](CCCN)C(=O)N[C@@H](CC(=O)O)C(=O)N[C@H](C)C(=O)N[C@@H](CC(=O)O)C(=O)NCC(=O)N[C@H](CO)C(=O)N[C@@H]([C@H](C)CC(=O)O)C(=O)N[C@@H](CC(=O)c2ccccc2N)C(=O)O[C@@H]1C the MIC was 0.25 µg/mL (≈ 0.154 µM) (Enterococcus faecium; broth dilution; drug-resistant strain).
C=C(NC(=O)C(=C)NC(=O)c1csc(C2=N[C@@H]3c4csc(n4)[C@H]4NC(=O)c5csc(n5)[C@H]([C@](C)(O)[C@@H](C)O)NC(=O)[C@H]5CSC(=N5)/C(=C/C)NC(=O)[C@H]([C@@H](C)O)NC(=O)c5csc(n5)[C@]3(CC2)NC(=O)[C@H](C)NC(=O)C(=C)NC(=O)[C@H](C)NC(=O)[C@H]([C@@H](C)CC)N[C@@H]2C=Cc3c([C@H](C)O)cc(nc3[C@H]2O)C(=O)O[C@@H]4C)n1)C(N)=O has an MIC of 0.12 µg/mL (≈ 0.0721 µM) (Enterococcus faecium).
The MIC of COC(=O)c1cc(-c2ccc(OC)c(NC(=O)Nc3ccc(Cl)c(Cl)c3)c2)on1 is reported as greater than 64 µg/mL (Mycobacteroides chelonae; broth dilution; ATCC35752; 48 h).
O=c1c2ccccc2nc(CCc2ccccc2)n1-c1cccc(O)c1 has an MIC of greater than 128 µg/mL (Enterococcus faecium; broth dilution; NCTC7171).
